PPC-1+TRAIL kill: compounds killing PPC-1 cancer cells with TRAIL present, primary screen, TRAIL potentiator project, ATPLite luminescence, uHTS; AID 1443, 2008; PPC-1 cells + TRAIL, ATPLite viability luminescence; cell killing (% activity), % at 4 µM or 5 µM; 220,000 compounds, 0.41% hits;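 active means cell killing above 50% in the first pass at 4 µM, then a duplicate retest at 5 µM averaging 50% or more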;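 further: plate controls were cells with TRAIL plus DMSO for no effect and medium-only wells lacking cells for full effect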
FLuc inh counter: firefly luciferase enzyme inhibitors, primary screen, artefact control for luciferase-based inhibitor screens, biochemical, luminescence, ATPLite. inhibition, % at 10 µM. 10 min. Luciferin 4-monooxygenase (Photinus pyralis), P08659. 200,000 compounds, 1.5% hits;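 active means inhibition above about 50% when tested at 10 µM, limit read from the data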
Target sequence (P08659 whole entry, looked up): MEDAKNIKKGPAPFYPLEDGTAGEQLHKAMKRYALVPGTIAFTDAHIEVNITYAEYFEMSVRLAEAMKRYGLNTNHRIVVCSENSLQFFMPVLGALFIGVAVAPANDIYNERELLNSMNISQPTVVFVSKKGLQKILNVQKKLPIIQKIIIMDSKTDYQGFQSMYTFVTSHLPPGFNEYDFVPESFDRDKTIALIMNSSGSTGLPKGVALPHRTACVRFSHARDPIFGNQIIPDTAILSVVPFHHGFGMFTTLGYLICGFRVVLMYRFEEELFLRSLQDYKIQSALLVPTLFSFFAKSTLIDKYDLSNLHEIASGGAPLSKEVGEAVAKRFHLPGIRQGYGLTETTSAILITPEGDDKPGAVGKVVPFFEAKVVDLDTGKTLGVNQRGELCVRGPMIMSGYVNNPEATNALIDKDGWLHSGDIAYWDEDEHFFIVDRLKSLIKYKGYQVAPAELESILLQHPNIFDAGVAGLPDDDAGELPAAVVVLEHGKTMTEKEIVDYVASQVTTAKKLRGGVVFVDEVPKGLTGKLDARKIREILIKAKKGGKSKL
C8 TRAIL sens: viability loss with TRAIL in NB7+C8 cells, primary screen, TRAIL sensitizer project, cell-based, ATPlite luminescence. inhibition (viability loss, TRAIL sensitization), % at 10 µM. 360,000 compounds, 1% hits;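 active means compounds causing at least 50% loss of cell viability in the single-dose screen, relative to plate controls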
FLuc act counter: FLuc activators, initial screening, artefact control for FLuc-dependent activation tests, biochemical, ATPlite luminescence; ATPlite luciferase biochemical, 10 min; 0 = ATP-free wells, 1 = DMSO control; AID 1027, 2008; activation factor at 10 µM; Luciferin 4-monooxygenase (Photinus pyralis), P08659; 200,000 tested, under 10 active;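 active means luciferase activation factor, scaled between plate controls, of at least 2 with compound at 10 µM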
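Assay system: Luciferase/luciferin detection reagent, cell-free biochemical luciferase assay / Read-out: luciferase activation / Benchmarks: No-ATP low control, compound-free enzyme-plus-ATP high control / Medium: PBS buffer for ATP / Detection: luminescence measurement of luciferase light output / Schedule: 10 min at ambient temperature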
PPC-1 tox: cytotoxicity in PPC-1 cells, confirmation, cytotoxicity control for TRAIL apoptosis potentiator project, cell-based, ATP content luminescence. shares compounds with PPC-1+TRAIL kill. cytotoxicity, % at 5 µM. PPC-1 viability, ATPlite luminescence, overnight. 1,200 compounds, 50% hits. AID 1447, 2008;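 active means reconfirmed compounds whose average cytotoxicity reaches 50% or more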;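 further: 0% = DMSO-treated cells and 100% = wells holding medium but no cells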
* hit, by the source's call; nt = no result given. A selection: hits, their analogues and other compounds. The true share with any hit is near 1.6%.

SMILES	PPC-1+TRAIL kill	FLuc inh counter	C8 TRAIL sens	FLuc act counter	PPC-1 tox
O=C(N/C(=C/c1ccc(Cl)cc1)c1nc2ccccc2[nH]1)c1ccco1	12.0	-5.3	-0.1	1.1	nt
CCOC(=O)N1CCN(c2c(NCCCN(C)c3ccccc3)c(=O)c2=O)CC1	16.5	-4.3	3.2	1	nt
COc1ccc2c(c1)CCc1c(C(=O)NCc3ccco3)noc1-2	15.9	8.9	2.3	0.9	11.1
CCc1ccc(Nc2nnc(SCC(=O)NC(=O)c3cccn3C)s2)cc1	45.5	5.3	45.2	0.9	40.7
Fc1ccc(Cn2c(-c3cscn3)nc3ccccc32)c(Cl)c1	-3.0	-4.9	-10.1	1	9.6
O=C(/C=C/c1ccccc1)Nc1cccc(C(=O)O)c1	63.9*	91.5*	81.1*	0.1	60.7*
N/C(=N\OC(=O)c1ccc2c(c1)OCO2)c1cccnc1	74.2*	96.6*	82.4*	0	73.6*
NC(=O)C(NN=C(c1ccccc1)c1ccccc1)c1ccccc1 (configuration not stated)	nt	nt	-9.7	nt	nt
O=C(Nc1ncc(Cc2ccc(SC(F)F)cc2)s1)c1ccccc1	12.4	-4.0	33.3	1	nt
N/C(=N\OC(=O)c1ccc(Cl)cc1Cl)c1ccccn1	89.7*	95.2*	90.4*	0	89.3*
Cc1ccc(C(=O)Nc2nncs2)cc1S(=O)(=O)N1CCOCC1	3.1	-1.9	-6.3	1	nt
Cc1nnc(SCc2cnc(-c3ccc(C(C)C)cc3)s2)n1C	90.7*	95.2*	88.3*	0	90.6*
CCOc1ccc(S(=O)(=O)Nc2nc3ccccc3nc2N2CCN(C)CC2)cc1	33.9	-1.9	-7.0	1	nt
O=C(Nc1nc2ccccc2[nH]1)c1ccccc1	62.0*	88.2*	84.2*	0.1	60.1*
COc1ccc2cc3cc(C(=O)N4CCN(C5CCCCC5)CC4)oc3nc2c1	nt	nt	11.7	nt	nt
Cn1c(=O)[nH]c(=O)c2c1nc(SCCC(=O)O)n2Cc1cccc(Br)c1	nt	nt	3.6	nt	nt
CN(C(=O)c1ccco1)c1nnc(-c2ccc(F)cc2)s1	nt	nt	11.4	nt	nt
CCn1cc(-c2cc(C(=O)O)c3ccccc3n2)cn1	51.3*	82.6*	62.4*	0.2	54.8*
Fc1ccc(-c2cnn3c(-c4ccncc4)ccnc23)cc1	29.6	75.5*	54.3*	0.2	20.5
Cc1cc(/C=C2\SC(=O)N(C)C2=O)c(C)n1-c1ccc(O)cc1	nt	nt	27.1	nt	nt
CN1C(=O)C(O)(C2OC(C)(C)CCC2=O)c2ccccc21 (configuration not stated)	-18.7	-0.6	-2.1	1	nt
CCCC(C)NC(=O)c1nc(-c2ccccc2)n(-c2ccccc2)n1 (configuration not stated)	-8.3	-10.6	17.1	1.1	4.2
Cc1ccc(C)c(C2C(C#N)=C(N)Oc3cc(C)oc(=O)c32)c1 (configuration not stated)	1.7	-2.5	15.4	1	nt
Cn1cc(C(=O)c2ccccc2)cc1-c1nc2ccccc2n1C	-1.4	-7.7	13.4	1.1	nt
CCN(CC)CC(O)CN1C(=O)NC(C)(C)C1=O (configuration not stated)	-2.9	-1.5	-4.5	1	nt
SMILES	PPC-1+TRAIL kill	FLuc inh counter	C8 TRAIL sens	FLuc act counter	PPC-1 tox
O=C(NCCNCCO)c1c(O)c2cccc3c2n(c1=O)CCC3	11.7	-1.4	10.6	1	9.8
COC(=O)c1sccc1NC(=O)c1ccc2c(c1)OCO2	3.6	-1.8	-3.4	1	6.1
COc1ccc2c(=O)cc(CO)oc2c1	nt	nt	-5.5	nt	nt
Nc1c(-c2ccc(Cl)cc2)cnn1-c1ccccc1	nt	nt	41.0	nt	nt
O=C(Nc1ccccc1N1CCOCC1)c1cnccn1	7.6	-5.9	-2.2	1.1	nt
CCCCCCCCCn1c2c(c(=N)c3c1CCC3)CCC2	42.4	-7.0	76.9*	1.1	44.0
COc1cc(C2NC(=S)NC(C)=C2C(=O)c2ccccc2)ccc1O (configuration not stated)	21.6	-4.4	-10.9	1	nt
COC(=O)CSc1nc2cc(OC)ccc2cc1C#N	69.5*	5.6	70.7*	0.9	63.1*
Cc1cccc(Nc2nc(-c3cccs3)cs2)n1	5.4	25.8	8.1	0.7	nt
O=C1c2ccccc2-c2nnc(-c3ccccc3)cc21	62.8*	81.2*	74.8*	0.2	64.9*
CCc1ccc(C2c3[nH]c4ccccc4c3CCN2C(=O)CNC(N)=O)cc1 (configuration not stated)	9.4	-4.9	-1.5	1	nt
CC1CCCC/C1=N\NS(=O)(=O)c1ccc(Br)cc1 (configuration not stated)	-4.0	-6.8	-0.3	1.1	11.1
COc1ccc(N2CCN(C(=O)CCN3C(=O)C4C5C=CC(C5)C4C3=O)CC2)cc1 (configuration not stated)	15.5	0.5	-7.7	1	nt
N#Cc1cc2cc3c(cc2nc1SCC(=O)N1CCCC1)OCCO3	nt	nt	-11.7	nt	nt
CS(=O)(=O)c1ccc(C(=O)OCC(=O)NC23CC4CC(CC(C4)C2)C3)cc1[N+](=O)[O-]	-8.1	-15.8	-4.8	1.2	-9.7
COc1ccc([C@H]2C[C@@H](O)[C@H](n3cc(-c4ccc(F)cc4)nn3)CN2C(=O)C2CCCCC2)cc1	nt	nt	3.8	nt	nt
Cc1cc(C)cc(C(=O)Nc2nnc(SCC(=O)N3CCCc4ccccc43)s2)c1	18.5	1.3	8.3	1	nt
Cc1ccc(C(=O)c2cc3ccccc3o2)cc1C	5.5	27.7	11.0	0.7	nt
CCN(CC)CCCNC1=C(Cl)C(=O)c2ccccc2C1=O	37.0	-2.5	93.6*	1	36.2
COc1ccccc1CNS(=O)(=O)c1cc(CN2C(=O)c3cccnc3C2=O)ccc1OC	nt	nt	-15.3	nt	nt
Cc1ccccc1-c1noc(-c2ccc(Cl)cc2)n1	-16.3	21.7	22.8	0.8	nt
CCOC(=O)CNC(=O)CSc1nnc(NC(=O)c2ccc(C)cc2)s1	91.8*	94.0*	88.1*	0.1	91.8*
CCOc1ccc(-n2c(SCC(=O)N3CCc4ccccc43)nnc2-c2c[nH]c3ccccc23)cc1	6.2	-3.4	4.7	1	nt
COc1ccc(N=CC2=C(O)c3ccccc3C2=O)c(OC)c1	82.2*	95.2*	91.5*	0	85.3*
COc1cccc(NC(=O)Nc2ccc(CC(=O)O)cc2)c1	-19.7	25.5	-4.0	0.7	nt
SMILES	PPC-1+TRAIL kill	FLuc inh counter	C8 TRAIL sens	FLuc act counter	PPC-1 tox
CCN(Cc1nc2cc(OC)c(OC)cc2c(=O)[nH]1)C(=O)c1ccc(S(=O)(=O)N(C)C)cc1	12.6	0.6	0.8	1	nt
O=C(N/N=C/c1cccs1)c1n[nH]c2c1CCCC2	56.4*	nt	74.5*	nt	45.8
CC[n+]1c(/C=C2\Sc3ccccc3N2C)ccc2cccc(C)c21	36.5	1.7	24.8	1	25.9
Cc1cccc2c(C(=O)O)cc(-c3cccnc3)nc12	-14.3	0.1	2.4	1	-3.3
CC1=NN(c2nc3ccccc3[nH]2)C(=O)/C1=C/N(C)C	79.2*	93.9*	88.0*	0.1	79.0*
CCC(C)(C)C1CCc2c(sc(NC(=O)c3ccccc3C(=O)O)c2C#N)C1 (configuration not stated)	7.6	nt	12.8	nt	nt
Cc1cc(NC(=O)CSC2=Nc3ccccc3C3=NC(Cc4ccccc4)C(=O)N23)n[nH]1 (configuration not stated)	-6.3	-3.2	-4.8	1	-2.3
O=c1[nH]c(=O)n(Cc2ccc(Oc3ccccc3)cc2)cc1Br	nt	nt	-7.5	nt	nt
CCN1C(=O)CC(Sc2ccccc2N)C1=O (configuration not stated)	12.3	-1.9	2.1	1	7.7
